Experimental data reported in PMC2115016 (The Journal of Cell Biology, 1988).

How the values were obtained:
[1] = test system: chick embryo dorsal root ganglia (DRG); assay type: cell-based; details: for Inhibition of neurite outgrowth on fibronectin by CS peptide: Table IV, 1 mg/ml peptide, BSA background subtracted
[2] = test system: B16-F10 murine melanoma cells; details: melanoma cell system; cited from earlier work
[3] = test system: chick embryo dorsal root ganglia (DRG); test: Neurite outgrowth of explanted ganglia on substrate-adsorbed ligands; assay type: cell-based
Summary of the method: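 Ligands in Dulbecco's PBS were adsorbed to wells (60 min, RT), then blocked with 10 mg/ml heat-denatured BSA (30 min, RT). For co-coating, the fragment went on first, then the CS-IgG conjugate, 60 min each. Lumbosacral DRG from 10-12-d chick embryos were cultured overnight at 37°C in Ham's F12 with 2 mM glutamine, antibiotics and 20 ng/ml 7S-NGF. After glutaraldehyde fixation, radius was read at four 90° positions with a calibrated eyepiece, 6-10 ganglia per point.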

chick embryo fibroblasts = test: Adhesion and spreading of chick embryo fibroblasts on coated substrates; assay type: cell-based; details: control experiment

FRRTTPPTTATPIRHRPRPYPPNVGEE [CS4]
Further inhibition when coincubated with mAb 333 (300 μg/ml) ([1]; Fig. 6, 20 μg/ml fibronectin, CS4 1 mg/ml, compared with mAb 333 alone): no further inhibitory activity

LPGTSGQQPSVGQQMIFEEHGFRR [CS3]
Inhibition of neurite outgrowth on fibronectin by CS peptide ([1]; 20 μg/ml fibronectin): 11%

DELPQLVTLPHPNLHGPEILDVPST [CS1]
Activity relative to fibronectin on a molar basis, fold less active [2]: 2.5 fold | Inhibition of neurite outgrowth on fibronectin by CS peptide ([1]; 20 μg/ml fibronectin): 32% | Inhibition of fibronectin-mediated neurite extension ([1]; five independent experiments): 25-30%

Nerve growth factor [reference compound]
Effect on fibronectin-mediated neurite extension ([3]; control experiment, medium supplement 20 ng/ml): no detectable effect

Fibronectin
Relative activity ([3]; Table I, relative to activity of fibronectin after subtraction of the background due to IgG): 100% | Adhesion / spreading of chick embryo fibroblasts on substrate (chick embryo fibroblasts): adhere equally well
